From ChEMBL document CHEMBL1137504, “Effect of indole ethyl isothiocyanates on proliferation, apoptosis, and MAPK signaling in neuroblastoma cell lines” (Bioorg Med Chem Lett, 2007)
Calls of active or inactive are those of the source. The rule behind the calls is not given here.

What was measured:
[1] = system: SH-SY5Y; experiment: Cytotoxicity against SH-SY5Y cells after 48 hrs by MTS assay; assay type: functional, cell-based; details: Homo sapiens
Outline: (§1)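 Cells were seeded at 5 × 10^5 per T75 flask and grown to about 80% confluency. Lines were NB (IMR-32, SH-SY5Y, SMS-KCNR, SK-N-SH) or primary human lung fibroblasts (LF1, passage 10). Cells were exposed to 2.5–40 μM drug for 48 hrs and viability was read by MTS. Triplicates were run, and values are mean ± SD of a representative experiment as % viability of untreated cells.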

[2] = system: SK-N-SH; experiment: Cytotoxicity against human SK-N-SH cells after 48 hrs; assay type: functional, cell-based; outline: as §1
[3] = system: IMR-32; experiment: Cytotoxicity against IMR32 cells after 48 hrs by MTS assay; assay type: functional, cell-based; details: Homo sapiens; outline: as §1
[4] = system: SMS-KCNR; experiment: Cytotoxicity against SMS-KCNR cells after 48 hrs by MTS assay; assay type: functional, cell-based; details: Homo sapiens; outline: as §1
[5] = Cell cycle arrest in SMS-KCNR cells by accumulation at G0/G1 phase at 3 uM after 24 hrs by flow cytometry; assay type: functional, cell-based; details: Homo sapiens
Outline: (§2)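 Cells were plated in 100 mm dishes at 7.5 × 10^5 per dish, left to attach overnight, then exposed to 3.0 μM drug for 12 or 24 hrs. Floating and scraped adherent cells were pooled and fixed in ice-cold 70% ethanol for 30 min. They were stained with 50 μg/mL propidium iodide plus 100 μg/mL RNase, 30 min at 37 °C in the dark. Flow cytometry read 10,000 gated single-cell events per sample. Results are given as % of cells per sub-population, with sub-G0/G1 taken as apoptotic.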

[6] = system: SMS-KCNR; experiment: Inhibition of cell proliferation of SMS-KCNR cells […] after 48 hrs by BrdU assay; assay type: functional, cell-based; details: Homo sapiens
Outline: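 SMS-KCNR cells were plated at 5 × 10^3 per well, attached overnight, and treated with 300 nM–5 μM drug for 48 hrs. BrdU (10 μM final) was added for a further 6 hrs. Fixed cells were incubated with anti-BrdU–peroxidase for 2 hrs at 37 °C, developed with TMB, stopped with sulfuric acid, and read at 450 nm after blank subtraction. Triplicates were run, expressed as % of untreated absorbance.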

[7] = system: SMS-KCNR; experiment: Reduction of SMS-KCNR cell viability at 5 uM after 48 hrs in presence of Z-LEHD-FMK; assay type: functional, cell-based; details: Homo sapiens
Outline: (§3)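 SMS-KCNR cells were pre-incubated for 2 hrs with 40 μM caspase inhibitor (Z-VAD-FM, Z-DEVD-FMK, Z-IETD-FMK or Z-LEHD-FMK). Drug was then added at 5.0 μM for 48 hrs and viability measured. Triplicates were run, and values are mean ± SD of a representative experiment as % viability of untreated cells.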

[8] = system: SMS-KCNR; experiment: Induction of apoptosis in SMS-KCNR cells assessed as increase in caspase 8 activation by Western blotting; assay type: functional, cell-based; details: Homo sapiens
Outline: (§4)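 SMS-KCNR cells at about 80% confluency were treated with 3 μM drug for the indicated times, then lysed in NP-40 buffer with protease and phosphatase inhibitors. Lysates (50 μg protein per lane) were run on 12% SDS-PAGE and blotted to PVDF. Blots were blocked in 5% milk and probed overnight at 4 °C with 1:1000 primary antibodies in 5% BSA. Targets were phospho and total JNK, p38 and Akt, pro and active caspase-3, -8 and -9, and cleaved PARP-1, with β-actin as loading control.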

[9] = Induction of apoptosis in SMS-KCNR cells at 3 uM after 12 hrs by flow cytometry; assay type: functional, Homo sapiens; outline: as §2
[10] = Cell cycle arrest in SMS-KCNR cells by accumulation at G2/M phase at 3 uM after 12 hrs by flow cytometry; assay type: functional, cell-based; details: Homo sapiens; outline: as §2
[11] = Cell cycle arrest in SMS-KCNR cells by accumulation at S phase at 3 uM after 24 hrs by flow cytometry; assay type: functional, cell-based; details: Homo sapiens; outline: as §2
[12] = system: SMS-KCNR; experiment: Induction of apoptosis in SMS-KCNR cells assessed as increase in PARP1 activation by Western blotting; assay type: functional, cell-based; details: Homo sapiens; outline: as §4
[13] = Cytotoxicity against lung fibroblast cells after 48 hrs by MTS assay; assay type: cell-based; details: human; outline: as §1
[14] = system: SMS-KCNR; experiment: Cytotoxicity against SMS-KCNR cells at 2.5 uM to 5.0 uM after 48 hrs by MTS assay; assay type: functional, cell-based; details: Homo sapiens; outline: as §1
[15] = system: SMS-KCNR; experiment: Reduction of SMS-KCNR cell viability at 5 uM after 48 hrs in presence of Z-VAD-FM; assay type: functional, cell-based; details: Homo sapiens; outline: as §3
[16] = Induction of apoptosis in SMS-KCNR cells at 3 uM after 24 hrs by flow cytometry; assay type: functional, Homo sapiens; outline: as §2
[17] = system: SMS-KCNR; experiment: Effect on JNK activation in SMS-KCNR cells after 1 hr by Western blotting; assay type: cell-based; details: Homo sapiens; outline: as §4
[18] = Cell cycle arrest in SMS-KCNR cells by accumulation at S phase at 3 uM after 12 hrs by flow cytometry; assay type: functional, cell-based; details: Homo sapiens; outline: as §2
[19] = target: RAC-alpha serine/threonine-protein kinase (Homo sapiens) (UniProt P31749); experiment: Inhibition of AKT in SMS-KCNR cells after 36 hrs by Western blotting; assay type: cell-based; outline: as §4
[20] = system: SMS-KCNR; experiment: Induction of apoptosis in SMS-KCNR cells assessed as increase in caspase 9 activation by Western blotting; assay type: functional, cell-based; details: Homo sapiens; outline: as §4
[21] = system: SMS-KCNR; experiment: Reduction of SMS-KCNR cell viability at 5 uM after 48 hrs in presence of Z-IETD-FMK; assay type: functional, cell-based; details: Homo sapiens; outline: as §3
[22] = system: SMS-KCNR; experiment: Induction of apoptosis in SMS-KCNR cells assessed as increase in caspase 3 activation by Western blotting; assay type: functional, cell-based; details: Homo sapiens; outline: as §4
[23] = target: MAP kinase p38 (Homo sapiens) (UniProt O15264+Q15759+Q16539+P53778); experiment: Effect on p38 activation in SMS-KCNR cells after 1 hr by Western blotting; assay type: cell-based; outline: as §4
[24] = Cell cycle arrest in SMS-KCNR cells by accumulation at G2/M phase at 3 uM after 24 hrs by flow cytometry; assay type: functional, cell-based; details: Homo sapiens; outline: as §2
[25] = system: SMS-KCNR; experiment: Reduction of SMS-KCNR cell viability at 5 uM after 48 hrs in presence of Z-DEVD-FMK; assay type: functional, cell-based; details: Homo sapiens; outline: as §3
[26] = Cell cycle arrest in SMS-KCNR cells by accumulation at G0/G1 phase at 3 uM after 12 hrs by flow cytometry; assay type: functional, cell-based; details: Homo sapiens; outline: as §2

Sequence of RAC-alpha serine/threonine-protein kinase (Homo sapiens) (P31749 whole entry): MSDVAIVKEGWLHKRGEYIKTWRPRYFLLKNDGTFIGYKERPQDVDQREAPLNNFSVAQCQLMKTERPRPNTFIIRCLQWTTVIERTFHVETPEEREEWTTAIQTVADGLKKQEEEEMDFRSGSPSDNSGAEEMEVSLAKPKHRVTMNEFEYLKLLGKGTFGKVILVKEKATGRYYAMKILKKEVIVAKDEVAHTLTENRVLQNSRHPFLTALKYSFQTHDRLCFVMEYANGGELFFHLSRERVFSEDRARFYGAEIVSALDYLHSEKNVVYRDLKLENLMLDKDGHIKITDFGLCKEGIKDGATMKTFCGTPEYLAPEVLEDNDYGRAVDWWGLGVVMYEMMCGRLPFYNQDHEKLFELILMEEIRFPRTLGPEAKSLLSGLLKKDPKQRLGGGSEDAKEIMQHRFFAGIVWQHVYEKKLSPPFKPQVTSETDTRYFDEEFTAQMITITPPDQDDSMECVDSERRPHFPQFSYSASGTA

SMILES: S=C=NCCc1c[nH]c2ccc(OCc3ccccc3)cc12
- Activity [1]: Dose-dependent effect
- IC50 [2]: < 2500 nM
- Activity [3]: Dose-dependent effect
- Activity [4]: Dose-dependent effect

SMILES: Cc1cccc2c(CCN=C=S)c[nH]c12
- Activity [5]: 68.9%
- Activity [1]: Dose-dependent effect
- Activity [6]: Active
- Activity [7]: Active
- Activity [8]: Active
- Activity [9]: 19.7%
- Activity [10]: 26.3%
- Activity [11]: 6.5%
- Activity [12]: Active
- Activity [13]: Not Active
- Activity [14]: Active
- Activity [15]: Active
- Activity [16]: 18.8%
- IC50 [2]: < 2500 nM
- Activity [3]: Dose-dependent effect
- Activity [17]: Active
- Activity [18]: 7.3%
- Activity [19]: Active
- Activity [20]: Active
- Activity [21]: Active
- Activity [22]: Active
- Activity [23]: Active
- Activity [4]: Dose-dependent effect
- Activity [24]: 24.5%
- Activity [25]: Active
- Activity [26]: 66.4%
